Measured values reported in ChEMBL document CHEMBL4052826, “Design and Synthesis of Novel Reactive Oxygen Species Inducers for the Treatment of Pancreatic Ductal Adenocarcinoma” (J Med Chem, 2018).
Activity calls are given as the source filed them. No cut-off for these calls is given here.

Assays:
MIA PaCa-2 [1] = experiment: Antitumor activity against human MIAPaCa2 cells xenografted in NOD/SCID mouse at 15 mg/kg administered twice a week for 15 days; type: functional, organism-based
In short: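 MIA PaCa-2 subcutaneous xenografts in NOD/SCID mice, randomized at 75 mm3. Test agent was given at 5 mg/kg five times a week. Gemcitabine was given at 15 mg/kg either once weekly for 48 days or twice weekly for 15 days. Groups were n=3–4. Tumor volume was measured by caliper, given as mean ± SEM, and compared by unpaired t test.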

[2] = Cytotoxicity against HPDEC assessed as decrease in cell proliferation after 72 hrs by MTT assay; type: cell-based; settings: Homo sapiens
In short: (§1)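 MTT assay. Cells (3000–8000/well) attached overnight in RPMI1640 with 10% FBS; the GR line was kept with 200 nM gemcitabine. Serial dilutions (30 nM–10 μM for most lines) were applied for 72 h. MTT was added at a final 300 μg/mL for 3 h at 37°C, formazan was dissolved in DMSO and A570 read. Inhibition = (1 − OD treated/OD control) × 100. IC50 given as mean ± SD, three independent experiments.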

MIA PaCa-2 [3] = experiment: Cytotoxicity against human MIAPaCa2 cells assessed as decrease in cell proliferation after 72 hrs by MTT assay; type: functional, cell-based; settings: MIA PaCa-2, 72 h; in short: as §1
MIA PaCa-2 [4] = experiment: Antitumor activity against human MIAPaCa2 cells xenografted in NOD/SCID mouse assessed as tumor volume at 15 mg/kg administered once a week for 48 days (reference value: 1503 +/- 189 mm'3); type: functional
In short: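 MIA PaCa-2 cells (2.0 × 10^6 in RPMI1640) were injected subcutaneously into the dorsal flank of 6-week NOD/SCID mice. Mice were randomized at 75 mm3 mean tumor size (vehicle n=4, treated n=3) and dosed at 15 mg/kg once weekly for 48 days. Tumors were measured by caliper twice weekly, with V = d2 × D/2. Values are mean ± SEM, and p values are from an unpaired t test.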

Mus musculus [5] = experiment: Toxicity in NOD/SCID mouse xenografted with human MIAPaCa2 cells assessed as body weight loss at 15 mg/kg administered twice a week for 15 days; type: organism-based; settings: in vivo, 360 h
In short: (§2)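 MIA PaCa-2 xenografted NOD/SCID mice randomized at 75 mm3 into vehicle (n=4), once-weekly (n=3) or twice-weekly (n=4) groups; 15 mg/kg given once a week for 48 days or twice a week for 15 days. Body weight followed; mean ± SEM.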

Mus musculus [6] = experiment: Toxicity in NOD/SCID mouse xenografted with human MIAPaCa2 cells assessed as body weight loss at 15 mg/kg administered once a week for 48 days; type: organism-based; settings: in vivo, 1152 h; in short: as §2
MIA PaCa-2 [7] = experiment: Cytotoxicity against gemcitabine-resistant human MIAPaCa2 cells assessed as decrease in cell proliferation after 72 hrs by MTT assay; type: functional, cell-based; settings: MIA PaCa-2, 72 h; in short: as §1

Which Activity (MIA PaCa-2 [1]) does the source give for `Nc1ccn([C@@H]2O[C@H](CO)[C@@H](O)C2(F)F)c(=O)n1` [GEMCITABINE] here?
The Activity was “Active”.

And the IC50 [2]?
The IC50 was 0.14 µM.

And the IC50 (MIA PaCa-2 [3])?
The IC50 was 0.11 µM.

What about the Activity (MIA PaCa-2 [4]) of the same compound?
The Activity was 387 mm3.

What about the Activity (Mus musculus [5]) of the same compound?
The Activity was “Non-Toxic”.

What about the Activity (Mus musculus [6]) of the same compound?
The Activity was “Non-Toxic”.

What about the IC50 (MIA PaCa-2 [7]) of the same compound?
The IC50 was 3.3 µM.
